The source made the active and inactive calls. The rule behind the calls is not given here.

Series [1] concerns the target Histone deacetylase 2 (Homo sapiens, UniProt Q92769). The experiment in a line: Inhibition of HDAC2 (unknown origin).
Series [2] has as its target T1, Histone deacetylase 8 (Homo sapiens, UniProt Q9BY41).
T1 sequence (Q9BY41 whole entry): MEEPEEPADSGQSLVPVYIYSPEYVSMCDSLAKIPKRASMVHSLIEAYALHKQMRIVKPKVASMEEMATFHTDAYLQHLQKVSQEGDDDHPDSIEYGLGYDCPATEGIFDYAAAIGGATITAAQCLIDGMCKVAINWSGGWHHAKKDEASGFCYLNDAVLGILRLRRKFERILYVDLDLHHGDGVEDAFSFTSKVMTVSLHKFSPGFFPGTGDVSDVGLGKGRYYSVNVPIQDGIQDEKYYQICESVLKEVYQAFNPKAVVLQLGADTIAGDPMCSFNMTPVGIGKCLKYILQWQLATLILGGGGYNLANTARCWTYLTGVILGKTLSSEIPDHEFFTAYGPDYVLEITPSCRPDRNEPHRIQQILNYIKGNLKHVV
The series is described as follows: Inhibition of HDAC8 (unknown origin).

Series [3] has as its system MGC-803. The series is described as follows: Induction of apoptosis in human MGC803 cells assessed as viable cells at 4 uM measured after 48 hrs by Annexin-V FITC/PI staining based flow cytometry (reference value: 92.33%). Conditions: read-out: Activity. The class given is functional.
The test system of series [4] is MGC-803. The series is described as follows: Induction of apoptosis in human MGC803 cells assessed as early apoptotic cells at 4 uM measured after 48 hrs by Annexin-V FITC/PI staining based flow cytometry (reference value: 0.19%). The format is functional.
Series [5] concerns MGC-803. The experiment in a line: Induction of apoptosis in human MGC803 cells assessed as necrotic cells at 4 uM measured after 48 hrs by Annexin-V FITC/PI staining based flow cytometry (reference value: 4.74%). The format is functional. Background: A flow cytometer gives signals particle by particle.
Series [6] deals with MGC-803. The series is described as follows: Induction of apoptosis in human MGC803 cells assessed as viable cells at 8 uM measured after 48 hrs by Annexin-V FITC/PI staining based flow cytometry (reference value: 92.33%). The format is functional. Conditions: read-out: Activity.
For series [7], the system named is MGC-803. The experiment in a line: Induction of apoptosis in human MGC803 cells assessed as early apoptotic cells at 8 uM measured after 48 hrs by Annexin-V FITC/PI staining based flow cytometry (reference value: 0.19%). The format is functional.
Series [8] has as its system MGC-803. The experiment in a line: Induction of apoptosis in human MGC803 cells assessed as downregulation of Bcl2 expression after 48 hrs by Western blotting analysis. Conditions: dose 2-8 µM. The format is functional, cell-based. The procedure, abridged: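 MGC803 cells treated for 48 h, then lysed (0.1% SDS, 150 mM NaCl, 25 mM Tris-HCl, 1% deoxycholate, 1% NP-40, 1% PMSF). Protein quantified by BCA and resolved on 8–10% SDS-PAGE onto PVDF. Blocked in 5% milk, primary antibodies overnight at 4 °C, HRP secondary, ECL. GAPDH, total α-tubulin and H3 as references. Mean ± SD of three experiments.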
(In general: Immunoblotting shows a protein as a band on a membrane.)

Series [9] deals with MGC-803. The series is described as follows: Antiproliferative activity against human MGC803 cells at 2 to 8 uM after 72 hrs by EdU staining based assay. The format is functional, cell-based. Conditions: dose 2-8 µM. Summed up: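 MGC803 cells exposed to 0, 2, 4 or 8 µM for 72 h in 24-well plates, then EdU staining per kit instructions. EdU+ cells were imaged by immunofluorescence and quantified. Mean ± SD of three independent experiments; DMSO control.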

The nature of series [10]: Acute toxicity in C57BL/6 mouse assessed as mortality at 2 g/kg, po administered via gavage measured up to 14 days. The class given is organism-based. Conditions: in vivo, 2000 mg/kg, 336 h, time <=14 day. Summed up: (§1)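 Mice aged 8-10 weeks, 20 females and 20 males, split into two groups: vehicle control (0.5% CMC-Na) or a single oral gavage dose of 2000 mg/kg. Animals were fed and observed normally for 14 days, recording body weight, mortality and behaviour. Heart, liver, spleen, lung and kidney sections were then fixed, embedded and H&E stained.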

Series [11] in a line: Acute toxicity in C57BL/6 mouse assessed as change in body weight at 2 g/kg, po administered via gavage measured up to 14 days. The format is organism-based. Conditions: in vivo, 2000 mg/kg, 336 h, time <=14 day. Summed up:
as §1

A short description of series [12]: Acute toxicity in C57BL/6 mouse assessed as behavioral abnormalities at 2 g/kg, po administered via gavage measured up to 14 days. Conditions: in vivo, 2000 mg/kg, 336 h, time <=14 day. The format is organism-based. The procedure, abridged:
as §1

Series [13] is described as follows: Acute toxicity in C57BL/6 mouse assessed as liver tissue damage at 2 g/kg, po administered via gavage measured up to 14 days by HE staining based assay. The class given is organism-based. Conditions: in vivo, 2000 mg/kg, 336 h, time <=14 day. Summed up: as §1
Series [14] deals with T2, Protein deacetylase HDAC6 (Homo sapiens) (UniProt Q9UBN7).
T2 sequence (whole entry): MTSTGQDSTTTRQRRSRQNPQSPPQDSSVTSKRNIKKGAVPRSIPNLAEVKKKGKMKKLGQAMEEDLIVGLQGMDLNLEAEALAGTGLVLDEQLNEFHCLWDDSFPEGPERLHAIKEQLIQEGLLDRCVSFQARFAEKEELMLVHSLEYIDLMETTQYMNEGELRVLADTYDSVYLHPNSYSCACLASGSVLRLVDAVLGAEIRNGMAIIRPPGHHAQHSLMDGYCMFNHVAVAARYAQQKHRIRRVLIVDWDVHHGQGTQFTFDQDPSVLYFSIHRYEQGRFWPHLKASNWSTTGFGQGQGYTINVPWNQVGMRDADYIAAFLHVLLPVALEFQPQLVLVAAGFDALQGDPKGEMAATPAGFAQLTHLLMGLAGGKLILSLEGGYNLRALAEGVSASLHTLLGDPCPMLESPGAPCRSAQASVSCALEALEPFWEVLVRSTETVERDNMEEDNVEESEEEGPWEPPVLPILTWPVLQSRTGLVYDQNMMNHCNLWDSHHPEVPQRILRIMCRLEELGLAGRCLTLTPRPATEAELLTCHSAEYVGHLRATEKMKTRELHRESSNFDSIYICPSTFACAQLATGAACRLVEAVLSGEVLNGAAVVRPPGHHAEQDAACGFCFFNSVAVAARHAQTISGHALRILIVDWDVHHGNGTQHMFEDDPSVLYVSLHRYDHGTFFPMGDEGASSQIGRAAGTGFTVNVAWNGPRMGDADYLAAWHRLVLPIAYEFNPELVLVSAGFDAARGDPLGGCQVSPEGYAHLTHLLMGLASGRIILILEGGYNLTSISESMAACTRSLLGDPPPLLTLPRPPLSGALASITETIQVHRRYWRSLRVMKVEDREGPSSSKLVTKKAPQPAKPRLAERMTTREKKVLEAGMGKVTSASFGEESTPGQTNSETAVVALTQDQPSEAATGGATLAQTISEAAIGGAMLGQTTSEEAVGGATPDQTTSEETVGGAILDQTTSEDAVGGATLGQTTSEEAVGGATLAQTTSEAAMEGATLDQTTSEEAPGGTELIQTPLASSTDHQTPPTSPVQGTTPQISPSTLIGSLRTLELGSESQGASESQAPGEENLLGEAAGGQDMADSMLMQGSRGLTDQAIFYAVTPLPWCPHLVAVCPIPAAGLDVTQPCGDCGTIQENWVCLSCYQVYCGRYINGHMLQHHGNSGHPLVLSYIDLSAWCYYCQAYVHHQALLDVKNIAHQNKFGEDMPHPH
Conditions: Sf9, dose 100.0 nM, time 40.0 min.

Series [15] concerns the target Histone deacetylase 1 (Homo sapiens, UniProt Q13547). Conditions: dose 100.0 nM, time 40.0 min.

Histone deacetylase 2, sequence (Q92769 whole entry): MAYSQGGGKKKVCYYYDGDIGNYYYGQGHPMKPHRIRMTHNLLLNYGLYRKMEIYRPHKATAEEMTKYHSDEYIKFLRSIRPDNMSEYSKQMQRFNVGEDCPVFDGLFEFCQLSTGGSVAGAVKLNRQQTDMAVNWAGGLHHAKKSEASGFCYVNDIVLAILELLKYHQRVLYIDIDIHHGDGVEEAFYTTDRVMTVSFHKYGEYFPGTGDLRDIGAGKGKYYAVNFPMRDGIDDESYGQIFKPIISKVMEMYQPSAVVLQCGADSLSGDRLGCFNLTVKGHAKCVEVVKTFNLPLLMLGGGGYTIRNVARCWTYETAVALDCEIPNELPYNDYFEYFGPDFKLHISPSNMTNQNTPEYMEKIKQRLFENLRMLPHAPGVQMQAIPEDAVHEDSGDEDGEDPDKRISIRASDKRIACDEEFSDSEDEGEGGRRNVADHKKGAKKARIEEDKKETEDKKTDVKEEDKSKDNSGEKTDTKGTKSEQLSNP
Histone deacetylase 1, sequence (Q13547 whole entry): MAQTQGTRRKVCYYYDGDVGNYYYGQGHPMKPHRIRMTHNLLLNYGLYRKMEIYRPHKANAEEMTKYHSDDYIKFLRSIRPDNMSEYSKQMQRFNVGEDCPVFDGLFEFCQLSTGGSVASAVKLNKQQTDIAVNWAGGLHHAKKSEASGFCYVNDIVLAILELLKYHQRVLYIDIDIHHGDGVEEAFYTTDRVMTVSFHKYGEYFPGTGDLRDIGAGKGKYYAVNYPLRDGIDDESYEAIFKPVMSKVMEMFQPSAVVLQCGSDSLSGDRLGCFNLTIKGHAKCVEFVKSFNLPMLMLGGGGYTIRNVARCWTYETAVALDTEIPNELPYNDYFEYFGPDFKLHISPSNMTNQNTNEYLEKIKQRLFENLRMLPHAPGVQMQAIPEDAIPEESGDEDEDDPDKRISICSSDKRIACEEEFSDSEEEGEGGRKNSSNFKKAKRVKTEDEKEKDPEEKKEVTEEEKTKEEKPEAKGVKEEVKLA

For the compound `Cc1ccc(-c2nc(CNc3ccc(C(=O)NO)cc3)n(-c3ccccc3)n2)s1`, the 50% inhibitory concentration (IC50) (commonly the point on the concentration scale where inhibition reaches its midpoint) was found to be 0.224 µM in series [1] and 0.349 µM in series [2]. For the same compound, the viability at 4 µM in [3] is 79.3%. Moreover, the Activity in series [4] is 2.95%; in series [5], 2.21%; in series [7] it was 8.76%; in [8] it was “Dose-Dependent Effect”; in series [10] it was “Non-Toxic”; in [11] it was “Non-Toxic”. Further, the Activity result in series [12] and in [13] was “Non-Toxic” each time. Besides, the viability at 8 µM in [6] was 43.6%. Moreover, in series [9], the result was Active. Also, the inhibition (as a rule, the drop in the measured response relative to a control, in per cent) in series [14] came out at 79.7%; in [15], 30.1%.

The record behind these values is ChEMBL document CHEMBL4811252, “Identification of novel 1,3-diaryl-1,2,4-triazole-capped histone deacetylase 6 inhibitors with potential anti-gastric cancer activity” (Eur J Med Chem, 2021).
